From ChEMBL document CHEMBL1154126, “Sulforaphane induces cell-cycle arrest and apoptosis in cultured human lung adenocarcinoma LTEP-A2 cells and retards growth of LTEP-A2 xenografts in vivo” (J Nat Prod, 2008)

How the values were obtained:
LTEP-A2 = assay: Antiproliferative activity against human LTEP-A2 cells by trypan blue exclusion assay; format: functional, cell-based
Method in brief: (§1)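 Suspension-grown LTEP-A2 cells in RPMI 1640 with 20% heat-inactivated bovine serum, penicillin and streptomycin. Exponentially growing cells were added at 400 000 cells/mL to medium with 6.25–50 µM compound. Trypan blue-excluding cells were counted at 3, 24, 48 and 72 h relative to controls. IC50 was interpolated from 24 h dose-response curves. Three independent experiments, mean ± SD.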

[1] = Antiproliferative activity against human LTEP-A2 cells assessed as viable cells at 12.5 uM after 24 hrs by trypan blue exclusion assay; format: functional; settings: LTEP-A2, 24 h, read-out: Activity; method in brief: as §1
[2] = Antiproliferative activity against human LTEP-A2 cells assessed as viable cells at 25 uM after 24 hrs by trypan blue exclusion assay; format: functional; settings: LTEP-A2, 24 h, read-out: Activity; method in brief: as §1
[3] = Antiproliferative activity against human LS 174T cells; format: functional, cell-based; settings: LS174T
OVCAR-3 = assay: Antiproliferative activity against human OVCAR-3 cells; format: functional, cell-based
[4] = Antiproliferative activity against human LTEP-A2 cells after 24 hrs by trypan blue exclusion assay; format: functional, cell-based; settings: LTEP-A2, 24 h; method in brief: as §1
Jurkat = assay: Antiproliferative activity against human lymphoblastoid cells using annexin-V FITC and PI staining by flow cytometry
DU-145 = assay: Antiproliferative activity against human DU145 cells assessed as viable cells after 24 hrs; settings: DU-145, 24 h

SMILES: S=C=NCCc1ccccc1 [PHENETHYLISOTHIOCYANATE]
- Activity (LTEP-A2): Dose-dependent effect
- viability at 12.5 µM [1]: 12%
- viability at 25 µM [2]: 81%
- IC50 [3]: 7 µM
- IC50 (OVCAR-3): 23.2 µM
- IC50 [4]: 20 µM

SMILES: C[S+]([O-])CCCCN=C=S (stereo not given) [SULFORAPHANE]
- IC50 (Jurkat): 3.8 µM
- IC50 (DU-145): 10 µM
- IC50 [3]: 95 µM
- IC50 [4]: 6.25 µM
